Compound activity (PubChem BioAssay)
Shown are actives, neighbours in structure and some others; about 5.9% of the full set was active somewhere.
Pf Dd2 growth – P. falciparum Dd2 growth inhibition; SYBR Green, 72 h; hits give low values; activity change, % at 10 µM; 2.3% of 94,000 active; in the data active = activity change below about -80%; inconclusive = no clear call, values can overlap the other calls
GASC1 inh – inhibitors of human demethylase GASC-1 KDM4C; 0.15% of 96,000 active; Q9H3R0; inhibition, % at 12.5 µM; GST-KDM4C 2-372, H3K9me3 peptide, LANCE TR-FRET;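 active = mean replicate inhibition above about 25%, with at least 55% of replicates also reaching it, limit read from the data, passing the limit was not always enough; inconclusive = only one of those two conditions met; inactive = neither condition met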
Target sequence (Q9H3R0 2-372 limits assumed): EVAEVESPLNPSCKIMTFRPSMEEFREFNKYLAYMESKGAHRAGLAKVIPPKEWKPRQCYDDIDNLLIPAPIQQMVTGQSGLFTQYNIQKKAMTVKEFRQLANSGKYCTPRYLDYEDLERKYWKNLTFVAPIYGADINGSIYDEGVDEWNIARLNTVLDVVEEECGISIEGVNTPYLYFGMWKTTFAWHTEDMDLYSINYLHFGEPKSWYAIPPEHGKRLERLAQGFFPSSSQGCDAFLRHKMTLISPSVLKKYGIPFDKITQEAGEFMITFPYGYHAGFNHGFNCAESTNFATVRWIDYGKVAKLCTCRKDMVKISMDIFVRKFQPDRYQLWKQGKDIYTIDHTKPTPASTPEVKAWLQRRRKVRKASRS
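Material: GST-tagged GASC-1 (JMJD2C) catalytic fragment, aa 2-372 / Quantity: enzyme final amount 10 nM / Medium: HEPES buffer, pH 7.5, plus ascorbate / Doses: one test concentration per compound / Incubation: 30 min reaction, 60 min detection, RT / Measured by: LANCE TR-FRET / Read-out: inhibition from TR-FRET ratio decrease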
IDH1 R132H inh – blocks human IDH1 R132H reductase activity; O75874; diaphorase/resazurin fluorescence, 60 min; inhibition, % at 10 µM; 0.18% of 70,000 active; AID 624101; in the data active = inhibition above about 34%; inconclusive = no clear call, values can overlap the other calls; inactive = below about 11%
T cruzi growth-1 – blocks T. cruzi growth in NIH3T3 culture | 5.9% of 77,000 active | AID 624255 | inhibition, % at 8.34 µM | T. cruzi beta-gal in NIH3T3, GalScreen luminescence, 90 h;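 active = mean inhibition above about 93%, with at least 55% of replicates each passing it, limit read from the data, passing the limit was not always enough; inconclusive = only one of those two conditions holds; inactive = neither condition holds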
T cruzi growth-2 – Trypanosoma cruzi proliferation inhibition | shares compounds with T cruzi growth-1 | T. cruzi beta-gal in NIH3T3, GalScreen luminescence, 90 h | inhibition, % at 8.35 µM | 72% of 5,600 active;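 active = mean replicate inhibition above about 95% and at least 55% of replicates individually reaching it, limit read from the data; inconclusive = only one of the two criteria is met; inactive = neither criterion is met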
T cruzi growth-3 – Trypanosoma cruzi proliferation inhibition; shares compounds with T cruzi growth-1; T. cruzi beta-gal in NIH3T3, GalScreen luminescence, 90 h; inhibition, % at 2.09 µM; 21% of 5,600 active;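 active = mean inhibition above about 95%, with at least 55% of replicates also reaching it, limit read from the data; inconclusive = meets just one of the two conditions; inactive = meets neither condition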
3T3 cytotox – NIH/3T3 (mouse) viability loss; 14% of 5,600 active; cytotoxicity (signal decrease), % at 8.35 µM; shares compounds with T cruzi growth-1; NIH/3T3 viability, CellTiter-Glo ATP luminescence, 90 h;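 active = mean signal decrease across replicates above about 35% based on untreated-well scatter, with enough replicates individually passing, limit read from the data; inconclusive = no rule stated though some were filed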
3T3 cytotox 2 – cytotoxicity in mouse NIH/3T3 fibroblasts. AID 651744. shares compounds with T cruzi growth-1. inhibition, % at 24.9 µM. NIH/3T3 viability, CellTiter-Glo ATP luminescence, 90 h. 56% of 5,600 active;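 active = mean loss of cell viability signal at or above a set limit, and enough replicates individually reaching it; inconclusive = meets only the mean limit or only the replicate share; inactive = meets neither condition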
Of the large screens only hits and unclear results are named; the others gave an inactive call (follow-up assays come after a bar, where shown).

O=S(=O)(c1ccc(F)cc1)N1CCCCN2[C@@H](CO)[C@H](c3ccc(-c4ccccc4F)cc3)[C@@H]2C1	T cruzi growth-1 106.3 (no result: GASC1 inh, IDH1 R132H inh) | T cruzi growth-2 inactive | T cruzi growth-3 inactive | 3T3 cytotox 77.5 | 3T3 cytotox 2 100.4
CC(C)C#Cc1ccc2c(c1)O[C@H](CN(C)Cc1ccccn1)[C@@H](C)CN([C@@H](C)CO)S2(=O)=O	T cruzi growth-1 inconclusive (no result: GASC1 inh, IDH1 R132H inh) | T cruzi growth-2 107 | T cruzi growth-3 inactive | 3T3 cytotox inactive | 3T3 cytotox 2 78
C[C@@H]1CN([C@H](C)CO)S(=O)(=O)c2ccc(-c3cccc(C#N)c3)cc2O[C@@H]1CN(C)C(=O)Nc1cc(F)ccc1F	none (no result: IDH1 R132H inh, T cruzi growth-1)
C[C@@H]1CN([C@@H](C)CO)C(=O)Cc2cc(NS(=O)(=O)c3ccc(Cl)cc3)ccc2O[C@H]1CN(C)Cc1ccc2c(c1)OCO2	none
O=C(C1CC1)N1CCCCN2[C@H](CO)[C@H](c3ccc(-c4cccc(F)c4)cc3)[C@@H]2C1	T cruzi growth-1 inconclusive (no result: IDH1 R132H inh) | T cruzi growth-2 104.8 | T cruzi growth-3 inactive | 3T3 cytotox inactive | 3T3 cytotox 2 inconclusive
Cc1cccc(NC(=O)c2ccc(OC(C)C(=O)Nc3ccc(Br)cc3)cc2)c1C (stereo unspecified)	none (no result: Pf Dd2 growth, GASC1 inh, T cruzi growth-1)
O=C(C[C@@H]1CC[C@@H]2[C@H](COC[C@@H](O)CN2Cc2ccc(Oc3ccccc3)cc2)O1)Nc1nccs1	T cruzi growth-1 107.9 (no result: IDH1 R132H inh) | T cruzi growth-2 101.9 | T cruzi growth-3 inactive | 3T3 cytotox inactive | 3T3 cytotox 2 inactive
C[C@@H]1CN([C@@H](C)CO)C(=O)c2cc(NC(=O)Nc3ccc(C(F)(F)F)cc3)ccc2O[C@@H]1CN(C)Cc1ccc(-c2ccccc2)cc1	T cruzi growth-1 120 (no result: IDH1 R132H inh) | T cruzi growth-2 102 | T cruzi growth-3 98 | 3T3 cytotox 56 | 3T3 cytotox 2 103
CCCNC(=O)N1[C@H](CN(C)C(C)=O)[C@@H](c2ccc(C3=CCCC3)cc2)[C@@H]1CO	T cruzi growth-1 inconclusive (no result: IDH1 R132H inh) | T cruzi growth-2 inactive | T cruzi growth-3 inactive | 3T3 cytotox inactive | 3T3 cytotox 2 inactive
Cc1noc(C)c1S(=O)(=O)N(C)C[C@H]1OCCCC[C@H](C)Oc2ccc(NC(=O)Nc3cccc4ccccc34)cc2C(=O)N([C@H](C)CO)C[C@@H]1C	T cruzi growth-1 115.6 (no result: IDH1 R132H inh) | T cruzi growth-2 100.7 | T cruzi growth-3 inactive | 3T3 cytotox inactive | 3T3 cytotox 2 34.5
C/C=C/c1ccc2c(c1)O[C@H](CN(C)C(=O)Nc1cc(F)ccc1F)[C@@H](C)CN([C@@H](C)CO)S2(=O)=O	T cruzi growth-1 100.3 | T cruzi growth-2 101.1 | T cruzi growth-3 inactive | 3T3 cytotox inactive | 3T3 cytotox 2 inactive
C[C@H]1CCCCO[C@H](CN(C)C(=O)c2ccncc2)[C@@H](C)CN([C@@H](C)CO)C(=O)c2cc(NC(=O)c3ccncc3)ccc2O1	none (no result: IDH1 R132H inh)
C[C@@H]1CCCCO[C@@H](CN(C)Cc2ccc(Cl)c(Cl)c2)[C@@H](C)CN([C@H](C)CO)C(=O)c2cc(NC(=O)Nc3ccccc3)ccc2O1	none (no result: GASC1 inh, IDH1 R132H inh)
Cn1c(SCC(=O)Nc2ccc(C(=O)O)cc2)nnc1-c1ccc(Br)cc1	none (no result: Pf Dd2 growth, GASC1 inh, T cruzi growth-1)
CC(=O)Nc1ccc(C(=O)CSc2nc(-c3ccccc3)cs2)cc1	none (no result: Pf Dd2 growth, GASC1 inh, T cruzi growth-1)
